Source: ChEMBL document CHEMBL4342493, “Design and Optimization of 3'-(Imidazo[1,2-a]pyrazin-3-yl)-[1,1'-biphenyl]-3-carboxamides as Selective DDR1 Inhibitors” (ACS Med Chem Lett, 2020)

Key:
[1] = tested on: NCI-H1299; assay: Antiinvasive activity against human H1299 cells at 5 uM after 24 hrs by crystal violet staining based transwell assay relative to control; type: functional; conditions: NCI-H1299, 24 h
Outline: (§1)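 H1299 NSCLC cells; transwell invasion assay over 24 h with compound at 1.25, 2.5 and 5.0 μM; invasion expressed relative to blank control.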

[2] = tested on: NCI-H1299; assay: Antimigratory activity against human H1299 cells assessed as reduction in wound closure at 1.25 uM after 24 hrs by bright field microscopic based wound healing assay relative to control; type: functional; conditions: NCI-H1299, 24 h
Outline: (§2)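 Wound healing (scratch) migration assay in H1299 cells at 1.25, 2.5 and 5.0 μM; wound closure compared with blank control groups.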

[3] = tested on: NCI-H1299; assay: Antiinvasive activity against human H1299 cells at 1.25 uM after 24 hrs by crystal violet staining based transwell assay relative to control; type: functional; conditions: NCI-H1299, 24 h; outline: as §1
[4] = species: Homo sapiens; assay: Selectivity index, ratio of IC50 for human recombinant His-tagged c-Kit cytoplasmic domain (544 to 976 residues) expressed in baculovirus expression system using Ser/Thr 6 peptide as substrate after 1 hr in presence of 300 uM ATP by FRET based Z'-LYTE assay to IC50 for recombinant human GST-tagged DDR1 catalytic domain (440 to 876 residues) expressed in baculovirus expression system using Fluorescein-poly GAT as substrate incubated for 1 hr in presence of ATP by LanthaScreen Eu kinase assay
Outline: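 Ratio of c-Kit IC50 to DDR1 IC50. c-Kit was measured by FRET-based Z′-Lyte assay and DDR1 by LanthaScreen Eu kinase assay. Each IC50 is the mean of three independent experiments, with variation <20%.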

[5] = target: Mast/stem cell growth factor receptor Kit (Homo sapiens, UniProt P10721); assay: Inhibition of human recombinant His-tagged c-Kit cytoplasmic domain (544 to 976 residues) expressed in baculovirus expression system using Ser/Thr 6 peptide as substrate after 1 hr in presence of 300 uM ATP by FRET based Z'-LYTE assay
Sequence of Mast/stem cell growth factor receptor Kit (P10721 whole entry, the tested form may be a part): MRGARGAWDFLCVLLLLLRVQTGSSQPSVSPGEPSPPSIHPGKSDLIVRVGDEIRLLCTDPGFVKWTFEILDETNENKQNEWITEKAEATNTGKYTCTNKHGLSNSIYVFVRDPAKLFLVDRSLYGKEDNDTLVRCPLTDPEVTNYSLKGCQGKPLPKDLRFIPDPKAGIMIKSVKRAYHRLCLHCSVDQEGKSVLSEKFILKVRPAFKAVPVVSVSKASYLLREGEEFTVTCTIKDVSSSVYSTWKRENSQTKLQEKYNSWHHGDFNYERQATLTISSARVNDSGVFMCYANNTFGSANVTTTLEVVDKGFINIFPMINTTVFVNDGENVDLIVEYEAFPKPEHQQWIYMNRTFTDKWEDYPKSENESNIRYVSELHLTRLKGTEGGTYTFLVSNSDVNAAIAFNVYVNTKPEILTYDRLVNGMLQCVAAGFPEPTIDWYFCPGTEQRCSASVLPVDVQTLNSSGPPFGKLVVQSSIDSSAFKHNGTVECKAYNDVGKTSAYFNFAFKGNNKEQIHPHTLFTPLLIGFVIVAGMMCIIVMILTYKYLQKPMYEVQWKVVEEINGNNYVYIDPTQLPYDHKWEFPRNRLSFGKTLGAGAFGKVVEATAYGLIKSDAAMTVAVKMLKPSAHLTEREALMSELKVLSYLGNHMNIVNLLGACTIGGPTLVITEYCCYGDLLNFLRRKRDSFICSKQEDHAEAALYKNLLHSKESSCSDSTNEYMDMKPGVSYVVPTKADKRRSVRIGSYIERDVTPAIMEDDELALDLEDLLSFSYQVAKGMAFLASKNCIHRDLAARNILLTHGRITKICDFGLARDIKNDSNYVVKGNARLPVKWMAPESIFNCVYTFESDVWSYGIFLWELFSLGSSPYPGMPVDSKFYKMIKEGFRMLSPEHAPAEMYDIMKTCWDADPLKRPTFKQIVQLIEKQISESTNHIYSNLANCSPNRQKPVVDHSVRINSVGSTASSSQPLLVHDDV

[6] = target: T1, Dual specificity protein kinase TTK (Homo sapiens) (UniProt P33981); assay: Inhibition of wild-type human partial length TTK (N505 to V798 residues) expressed in bacterial expression system assessed as enzyme residual activity at 200 nM after 1 hr by Kinomescan method relative to control
T1 sequence (whole entry): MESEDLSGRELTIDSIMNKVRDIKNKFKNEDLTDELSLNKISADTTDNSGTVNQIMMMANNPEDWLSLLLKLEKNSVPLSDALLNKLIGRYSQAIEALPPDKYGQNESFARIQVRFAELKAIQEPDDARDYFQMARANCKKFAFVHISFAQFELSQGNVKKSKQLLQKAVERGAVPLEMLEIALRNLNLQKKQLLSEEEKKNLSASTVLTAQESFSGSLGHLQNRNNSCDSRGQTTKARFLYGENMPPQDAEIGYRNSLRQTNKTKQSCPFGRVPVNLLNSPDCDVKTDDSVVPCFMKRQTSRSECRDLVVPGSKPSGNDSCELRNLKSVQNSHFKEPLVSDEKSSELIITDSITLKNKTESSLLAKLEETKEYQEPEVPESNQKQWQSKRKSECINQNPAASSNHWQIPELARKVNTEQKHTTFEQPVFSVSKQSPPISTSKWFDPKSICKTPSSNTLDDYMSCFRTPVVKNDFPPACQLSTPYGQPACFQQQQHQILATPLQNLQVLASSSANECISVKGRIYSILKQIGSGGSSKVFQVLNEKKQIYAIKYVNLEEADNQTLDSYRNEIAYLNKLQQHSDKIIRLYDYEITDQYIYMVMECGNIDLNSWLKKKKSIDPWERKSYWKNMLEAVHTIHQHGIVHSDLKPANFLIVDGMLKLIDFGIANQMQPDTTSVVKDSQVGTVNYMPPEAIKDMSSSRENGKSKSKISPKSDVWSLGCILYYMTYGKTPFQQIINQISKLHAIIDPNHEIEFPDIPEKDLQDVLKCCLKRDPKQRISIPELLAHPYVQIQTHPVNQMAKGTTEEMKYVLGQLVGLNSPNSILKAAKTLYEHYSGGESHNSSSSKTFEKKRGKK

[7] = target: T2, Dual specificity protein kinase TTK (Homo sapiens, UniProt P33981); assay: Binding affinity to wild-type human partial length TTK (N505 to V798 residues) expressed in bacterial expression system after 1 hr by Kinomescan method
T2 sequence (P33981 whole entry): T1 sequence (whole entry)
Outline: (§3)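 KINOMEscan binding; Kd determined for DDR1 and the off-target kinases DDR2, CAMK1D, CLK4 and TTK.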

[8] = target: Calcium/calmodulin-dependent protein kinase type 1D (Homo sapiens, UniProt Q8IU85); assay: Binding affinity to wild-type human partial length CAMK1D (M1 to K299 residues) expressed in bacterial expression system after 1 hr by Kinomescan method; outline: as §3
Sequence of Calcium/calmodulin-dependent protein kinase type 1D (Q8IU85 whole entry, the tested form may be a part): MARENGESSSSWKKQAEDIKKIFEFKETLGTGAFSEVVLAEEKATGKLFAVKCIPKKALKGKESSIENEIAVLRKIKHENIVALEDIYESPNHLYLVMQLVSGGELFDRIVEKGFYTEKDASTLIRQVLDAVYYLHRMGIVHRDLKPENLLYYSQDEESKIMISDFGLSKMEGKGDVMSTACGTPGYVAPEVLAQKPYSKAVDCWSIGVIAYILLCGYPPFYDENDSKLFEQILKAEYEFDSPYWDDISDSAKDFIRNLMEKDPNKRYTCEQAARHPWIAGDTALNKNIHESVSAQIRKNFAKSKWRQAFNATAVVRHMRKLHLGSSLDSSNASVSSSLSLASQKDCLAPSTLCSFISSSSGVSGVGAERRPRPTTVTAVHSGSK

[9] = tested on: NCI-H1299; assay: Inhibition of colony formation in human H1299 cells assessed as reduction in number of colonies measured after 10 days by crystal violet staining based assay; type: functional, cell-based
Outline: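 Colony formation in H1299 cells under continuous compound treatment for 10 days; colony number quantified and IC50 derived from dose-response.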

[10] = target: Dual specificity protein kinase CLK4 (Homo sapiens, UniProt Q9HAZ1); assay: Binding affinity to wild-type human partial length CLK4 (R135 to K481 residues) expressed in bacterial expression system after 1 hr by Kinomescan method; outline: as §3
Sequence of Dual specificity protein kinase CLK4 (Q9HAZ1 whole entry, the tested form may be a part): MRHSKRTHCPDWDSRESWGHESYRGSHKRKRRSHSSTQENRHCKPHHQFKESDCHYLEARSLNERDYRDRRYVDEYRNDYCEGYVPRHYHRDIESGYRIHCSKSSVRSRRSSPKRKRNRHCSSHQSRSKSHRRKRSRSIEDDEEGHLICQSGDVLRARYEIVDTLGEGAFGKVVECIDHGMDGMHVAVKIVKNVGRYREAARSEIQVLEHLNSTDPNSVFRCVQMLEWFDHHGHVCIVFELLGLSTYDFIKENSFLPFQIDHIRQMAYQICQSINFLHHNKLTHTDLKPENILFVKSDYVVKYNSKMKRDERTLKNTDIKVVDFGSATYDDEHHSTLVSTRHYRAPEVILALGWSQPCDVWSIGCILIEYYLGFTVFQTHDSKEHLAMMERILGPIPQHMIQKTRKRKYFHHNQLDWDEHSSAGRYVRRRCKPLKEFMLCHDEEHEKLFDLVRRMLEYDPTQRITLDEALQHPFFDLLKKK

[11] = tested on: NCI-H1299; assay: Antiinvasive activity against human H1299 cells at 2.5 uM after 24 hrs by crystal violet staining based transwell assay relative to control; type: functional; conditions: NCI-H1299, 24 h; outline: as §1
[12] = tested on: NCI-H1299; assay: Antiinvasive activity against human H1299 cells after 24 hrs by crystal violet staining based transwell assay; type: functional, cell-based; outline: as §1
[13] = target: Epithelial discoidin domain-containing receptor 1 (Homo sapiens, UniProt Q08345); assay: Inhibition of recombinant human GST-tagged DDR1 catalytic domain (440 to 876 residues) expressed in baculovirus expression system using Fluorescein-poly GAT as substrate incubated for 1 hr in presence of ATP by LanthaScreen Eu kinase assay
Sequence of Epithelial discoidin domain-containing receptor 1 (Q08345 whole entry, the tested form may be a part): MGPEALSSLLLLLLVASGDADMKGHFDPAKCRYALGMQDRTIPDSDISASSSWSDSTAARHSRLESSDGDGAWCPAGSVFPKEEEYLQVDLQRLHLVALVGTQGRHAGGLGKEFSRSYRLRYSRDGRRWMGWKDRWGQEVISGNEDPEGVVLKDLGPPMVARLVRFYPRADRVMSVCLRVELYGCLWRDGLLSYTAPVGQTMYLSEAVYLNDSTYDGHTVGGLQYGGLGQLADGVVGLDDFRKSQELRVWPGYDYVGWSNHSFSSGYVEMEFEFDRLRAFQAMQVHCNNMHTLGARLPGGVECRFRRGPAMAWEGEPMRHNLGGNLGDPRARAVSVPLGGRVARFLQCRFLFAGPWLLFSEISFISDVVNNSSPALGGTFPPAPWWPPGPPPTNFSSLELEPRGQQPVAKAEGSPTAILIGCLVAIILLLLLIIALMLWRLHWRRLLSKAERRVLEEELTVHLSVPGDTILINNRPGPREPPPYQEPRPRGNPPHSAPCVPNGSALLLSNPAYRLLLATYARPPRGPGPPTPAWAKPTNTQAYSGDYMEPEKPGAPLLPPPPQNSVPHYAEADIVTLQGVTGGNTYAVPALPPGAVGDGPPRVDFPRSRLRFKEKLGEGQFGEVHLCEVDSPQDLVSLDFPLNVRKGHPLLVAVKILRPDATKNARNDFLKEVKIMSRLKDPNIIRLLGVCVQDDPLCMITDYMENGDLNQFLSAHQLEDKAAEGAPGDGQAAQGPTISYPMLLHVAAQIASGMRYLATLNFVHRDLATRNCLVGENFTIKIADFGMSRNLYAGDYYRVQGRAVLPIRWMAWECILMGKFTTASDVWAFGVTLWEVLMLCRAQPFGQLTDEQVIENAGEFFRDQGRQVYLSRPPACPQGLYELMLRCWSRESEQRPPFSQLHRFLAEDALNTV

[14] = tested on: NCI-H1299; assay: Antimigratory activity against human H1299 cells assessed as reduction in wound closure at 5 uM after 24 hrs by bright field microscopic based wound healing assay relative to control; type: functional; conditions: NCI-H1299, 24 h; outline: as §2
[15] = tested on: NCI-H1299; assay: Antiproliferative activity against human H1299 cells assessed as reduction in cell viability after 72 hrs by CCK-8 assay; type: functional, cell-based; conditions: NCI-H1299, 72 h
Outline: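 CCK-8 proliferation assay in H1299 cells; IC50 derived from dose-response; means of three independent experiments.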

[16] = target: Bcr/Abl fusion protein (Homo sapiens, UniProt P00519); assay: Inhibition of human recombinant full length His-tagged Bcr-Abl expressed in baculovirus expression system using tyrosine-2 peptide as substrate after 1 hr in presence of […] ATP by FRET based Z'-LYTE assay
Outline: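 FRET-based Z′-Lyte kinase assay for Bcr-Abl; IC50 values are means of three independent experiments, variations <20%.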

Ratio IC50 [4]: 420 | IC50 [5]: > 10000 nM | Activity [6]: 0% | Kd [7]: > 1000 nM | Kd [8]: > 1000 nM | IC50 ([9]; NCI-H1299, 240 h): 46 nM | Kd [10]: > 1000 nM | IC50 [13]: 23.8 nM | IC50 [15]: 6600 nM | IC50 [16]: > 10000 nM
Structure (SMILES): CCc1ccc(C(=O)Nc2cc(F)cc(C(F)(F)F)c2)cc1-c1cc(C)cc(-c2cnc3cnccn23)c1
inhibition at 5 µM [1]: 71% | inhibition at 1.25 µM [2]: 40% | inhibition at 1.25 µM [3]: 17% | inhibition [9]: Dose-dependent effect | inhibition at 2.5 µM [11]: 50% | inhibition [12]: Dose-dependent effect | inhibition at 5 µM [14]: 84%
